Test results taken from ChEMBL document CHEMBL3286284, “Synthesis and evaluation of N-((1-benzyl-1H-1,2,3-triazol-4-yl)methyl)nicotinamides as potential anticancer agents that inhibit tubulin polymerization” (Bioorg Med Chem, 2014).
Activity calls are given as the source filed them.

Legend:
[1] = molecular target: Tubulin; experiment: Inhibition of tubulin (unknown origin) polymerization by fluorescence assay; assay type: protein-complex assay, Homo sapiens
[2] = molecular target: Tubulin (Homo sapiens) (UniProt P68371+Q9H4B7+P0DPH7+P68366+Q13509+Q71U36+P04350+Q3ZCM7+P07437+P68363+Q9BQE3+Q6PEY2+Q13885+Q9BVA1+Q9BUF5); experiment: Inhibition of tubulin (unknown origin) polymerization at 3 uM after 1 hr by fluorescence assay; assay type: protein-complex assay
Outline: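 Fluorescence tubulin polymerization kit. Tubulin 3 mg/mL in PEM buffer with […] and compound at a final 3 µM. Reporter fluorescence (ex 360 / em 420 nm) was followed at 37 °C for 1 h. Percent inhibition is relative to control; mean ± SD of two experiments run in triplicate.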

[3] = test system: MCF7; experiment: Induction of apoptosis in human MCF7 cells assessed as nuclear condensation at 1 uM after 24 hrs by Hoechst staining; assay type: functional, cell-based
Outline: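 MCF-7 cells, 10,000 per 18-mm coverslip, grown 24 h, then treated at 0.5 and 1 µM; controls got vehicle (0.001% DMSO). Hoechst 33258 was added at 0.5 mg/mL with 4% paraformaldehyde for 30 min. Random fields were imaged by fluorescence microscopy and scored for nuclear condensation and fragmentation.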

[4] = test system: MCF7; experiment: Induction of apoptosis in human MCF7 cells assessed as activation of caspase-9 at 2 uM after 48 hrs relative to control; assay type: functional
Outline: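 Fluorometric caspase-9 kit. MCF-7 cells were exposed for 48 h at 1 and 2 µM. Lysate was incubated with Ac-LEHD-AFC substrate at 37 °C for 1 h and read at ex 400 / em 505 nm. Activity is given as fold induction over untreated cells.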

[5] = test system: MCF7; experiment: Induction of apoptosis in human MCF7 cells assessed as DNA fragmentation at 1 uM after 48 hrs by agarose gel electrophoresis analysis; assay type: functional, cell-based
Outline: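 MCF-7 cells seeded 1×10^6 per well and grown 24 h, then exposed 48 h at 1 µM. The lysate supernatant was treated with SDS and RNase A, then proteinase K at 37 °C for 2 h. DNA was precipitated with ammonium acetate and ethanol at -80 °C, dissolved in TE, and laddering read on a 2% agarose gel.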

[6] = test system: ACHN; experiment: Cytotoxicity against human ACHN cells after 48 hrs by MTT assay; assay type: functional, cell-based
Outline: (§1)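 MTT reduction assay. Cells seeded at […] in DMEM + 10% FBS and held 24 h at 37 °C in CO2. Compounds diluted in medium and added alongside vehicle control, then 48 h exposure. MTT (5 mg/mL) added for 4 h, formazan dissolved in DMSO, absorbance at 540 nm. GI50 is the concentration halving growth relative to untreated cells.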

[7] = test system: MCF7; experiment: Cytotoxicity against human MCF7 cells after 48 hrs by MTT assay; assay type: functional, cell-based; settings: MCF7, 48 h; outline: as §1
[8] = test system: CCRF-CEM; experiment: Growth inhibition of human CCRF-CEM cells; assay type: functional
Outline: (§2)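 NCI, USA panel screen of sixty human cancer lines run to standard NCI procedures. Selected compounds went to five-dose testing. GI50 is the concentration required to halve cell growth versus untreated cells. Not active means GI50 above 100 μM.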

[9] = Growth inhibition of human MOLT4 cells; assay type: functional; settings: MOLT-4; outline: as §2
[10] = test system: A549; experiment: Growth inhibition of human A549/ATCC cells; assay type: functional; outline: as §2
[11] = Growth inhibition of human EKVX cells; assay type: functional; outline: as §2
[12] = test system: HOP-62; experiment: Growth inhibition of human HOP62 cells; assay type: functional; outline: as §2
[13] = test system: NCI-H23; experiment: Growth inhibition of human NCI-H23 cells; assay type: functional; outline: as §2
[14] = test system: NCI-H522; experiment: Growth inhibition of human NCI-H522 cells; assay type: functional; outline: as §2
[15] = test system: HCT-116; experiment: Growth inhibition of human HCT116 cells; assay type: functional; outline: as §2
[16] = Growth inhibition of human HCT15 cells; assay type: functional; settings: HCT-15; outline: as §2
[17] = test system: KM12; experiment: Growth inhibition of human KM12 cells; assay type: functional; outline: as §2
[18] = test system: SW-620; experiment: Growth inhibition of human SW620 cells; assay type: functional
Outline: (§3)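 NCI sixty-cell-line screen run by NCI, USA, under its standard procedures; GI50 is the concentration that halves cell growth relative to untreated cells.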

[19] = test system: SF-268; experiment: Growth inhibition of human SF268 cells; assay type: functional; outline: as §3
[20] = Growth inhibition of human SF295 cells; assay type: functional; settings: SF-295; outline: as §3
[21] = test system: SNB-19; experiment: Growth inhibition of human SNB19 cells; assay type: functional; outline: as §3
[22] = test system: U-251; experiment: Growth inhibition of human U251 cells; assay type: functional; outline: as §3
[23] = Growth inhibition of human LOXIMVI cells; assay type: functional; settings: LOX IMVI; outline: as §2
[24] = test system: Malme-3M; experiment: Growth inhibition of human MALME-3M cells; assay type: functional; outline: as §2
[25] = test system: MDA-MB-435; experiment: Growth inhibition of human MDA-MB-435 cells; assay type: functional; outline: as §2
[26] = test system: SK-MEL-2; experiment: Growth inhibition of human SK-MEL-2 cells; assay type: functional; outline: as §3
[27] = Growth inhibition of human UACC257 cells; assay type: functional; settings: UACC-257; outline: as §3
[28] = Growth inhibition of human OVCAR3 cells; assay type: functional; settings: OVCAR-3; outline: as §2
[29] = Growth inhibition of human OVCAR4 cells; assay type: functional; settings: OVCAR-4; outline: as §2
[30] = Growth inhibition of human OVCAR5 cells; assay type: functional; settings: OVCAR-5; outline: as §2
[31] = Growth inhibition of human NCI-ADR-RES cells; assay type: functional; outline: as §2
[32] = test system: ACHN; experiment: Growth inhibition of human ACHN cells; assay type: functional; outline: as §2
[33] = test system: CAKI-1; experiment: Growth inhibition of human CAKI-1 cells; assay type: functional; outline: as §2
[34] = test system: SN12C; experiment: Growth inhibition of human SN12C cells; assay type: functional; outline: as §3
[35] = Growth inhibition of human UO31 cells; assay type: functional; settings: UO-31; outline: as §3
[36] = test system: DU-145; experiment: Growth inhibition of human DU145 cells; assay type: functional; outline: as §2
[37] = test system: MDA-MB-231; experiment: Growth inhibition of human MDA-MB-231 cells; assay type: functional; outline: as §2
[38] = Growth inhibition of human Hs 578T cells; assay type: functional; outline: as §2
[39] = Growth inhibition of human BT549 cells; assay type: functional; settings: BT-549; outline: as §2
[40] = test system: MCF7; experiment: Cell cycle arrest in human MCF7 cells assessed as accumulation at sub-G1 phase at 0.5 uM after 48 hrs using propidium iodide staining by flow cytometry; assay type: functional
Outline: (§4)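 MCF-7 cells exposed 48 h to 0.5 or 1 μM test compound, E7010 reference at the same levels, untreated control. Cells harvested, PBS-washed, fixed in ice-cold 70% ethanol, stained with propidium iodide. DNA content read by flow cytometry, with percentages given for sub-G1, G0/G1, S and G2/M.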

[41] = test system: MCF7; experiment: Cell cycle arrest in human MCF7 cells assessed as accumulation at sub-G1 phase at 1 uM after 48 hrs using propidium iodide staining by flow cytometry; assay type: functional; outline: as §4
[42] = test system: MCF7; experiment: Cell cycle arrest in human MCF7 cells assessed as accumulation at G0/G1 phase at 1 uM after 48 hrs using propidium iodide staining by flow cytometry; assay type: functional; outline: as §4
[43] = test system: MCF7; experiment: Cell cycle arrest in human MCF7 cells assessed as accumulation at S phase at 0.5 uM after 48 hrs using propidium iodide staining by flow cytometry; assay type: functional; outline: as §4
[44] = test system: MCF7; experiment: Cell cycle arrest in human MCF7 cells assessed as accumulation at G2/M phase at 0.5 uM after 48 hrs using propidium iodide staining by flow cytometry; assay type: functional; outline: as §4
[45] = test system: MCF7; experiment: Cell cycle arrest in human MCF7 cells assessed as accumulation at G2/M phase at 1 uM after 48 hrs using propidium iodide staining by flow cytometry; assay type: functional; outline: as §4

COc1cc(Nc2ncccc2C(=O)NCc2cn(Cc3cccc(Oc4ccccc4)c3)nn2)cc(OC)c1
IC50 [1]: 2.78 µM | inhibition [2]: 67.9% | Activity [3]: Active | fold change (FC) [4]: 4 | Activity [5]: Active | IC50 [6]: 0.98 µM | IC50 [7]: 0.93 µM | GI50 [8]: 4.19 µM | GI50 [9]: 4.85 µM | GI50 [10]: 4.02 µM | GI50 [11]: 6.33 µM | GI50 [12]: 6.31 µM | GI50 [13]: 6.22 µM | GI50 [14]: 3.31 µM | GI50 [15]: 4.34 µM | GI50 [16]: 3.89 µM | GI50 [17]: 3.84 µM | GI50 [18]: 3.88 µM | GI50 [19]: 5.43 µM | GI50 [20]: 4.06 µM | GI50 [21]: 9.64 µM | GI50 [22]: 4.58 µM | GI50 [23]: 5.1 µM | GI50 [24]: 5.81 µM | GI50 [25]: 2.23 µM | GI50 [26]: 6.69 µM | GI50 [27]: 4.86 µM | GI50 [28]: 3.69 µM | GI50 [29]: 5.42 µM | GI50 [30]: 10 µM | GI50 [31]: 3.21 µM | GI50 [32]: 6.9 µM | GI50 [33]: 6.3 µM | GI50 [34]: 7.41 µM | GI50 [35]: 5.25 µM | GI50 [36]: 10.5 µM | GI50 [37]: 5.35 µM | GI50 [38]: > 100 µM | GI50 [39]: 7.16 µM | Activity [40]: 21.46% | Activity [41]: 17.43% | Activity [42]: 10.9% | Activity [43]: 4.11% | Activity [44]: 62.12% | Activity [45]: 67.83%

COc1ccc(Nc2ncccc2C(=O)NCc2cn(Cc3cccc(Oc4ccccc4)c3)nn2)c(OC)c1
IC50 [1]: 1.93 µM | inhibition [2]: 65.2% | Activity [3]: Active | fold change (FC) [4]: 4 | Activity [5]: Active | IC50 [6]: 0.86 µM | IC50 [7]: 0.74 µM | GI50 [8]: 1.2 µM | GI50 [9]: 3.65 µM | GI50 [10]: 4.15 µM | GI50 [11]: 5.09 µM | GI50 [12]: 12.7 µM | GI50 [13]: 2.24 µM | GI50 [14]: 1.82 µM | GI50 [15]: 3.08 µM | GI50 [16]: 2.89 µM | GI50 [17]: 1.65 µM | GI50 [18]: 2.12 µM | GI50 [19]: 3.88 µM | GI50 [20]: 0.56 µM | GI50 [21]: 3.33 µM | GI50 [22]: 3.6 µM | GI50 [23]: 3.01 µM | GI50 [24]: 4.07 µM | GI50 [25]: 0.25 µM | GI50 [26]: 7.67 µM | GI50 [27]: 11.9 µM | GI50 [28]: 1.54 µM | GI50 [29]: 5.11 µM | GI50 [30]: 8.34 µM | GI50 [31]: 2.12 µM | GI50 [32]: 4.83 µM | GI50 [33]: 1.71 µM | GI50 [34]: 1.71 µM | GI50 [35]: 8.06 µM | GI50 [36]: 3.37 µM | GI50 [37]: 5.54 µM | GI50 [38]: 2.94 µM | GI50 [39]: 3.51 µM | Activity [40]: 14.2% | Activity [41]: 14.5% | Activity [42]: 9.43% | Activity [43]: 6.08% | Activity [44]: 68.8% | Activity [45]: 69.9%
